Bioassay records as filed in PubChem.
bovine MsrA act = activators of bovine methionine sulfoxide reductase A | actives 0.3% (n = 360,000) | AID 602163 | purified bovine MsrA, absorbance read-out | activation, % at 10.6 µM; in the data active = activation above about 7.5%
MsrA inh = inhibitors of bovine MsrA; purified bovine MsrA, absorbance read-out; inhibition, % at 15.5 µM; actives 0.75% (n = 360,000); AID 651718
proCasp3 act = activates human procaspase-3; recombinant procaspase-3 D3A, Ac-DEVD-pNA absorbance 405 nm; activation, % at 8.5 µM; actives 0.11% (n = 330,000); AID 463141;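 active = activation above the mean of all tested compounds plus 3 SD, cut at about 21% in these data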
Target sequence (P42574 whole entry D9A/D28A/D175A): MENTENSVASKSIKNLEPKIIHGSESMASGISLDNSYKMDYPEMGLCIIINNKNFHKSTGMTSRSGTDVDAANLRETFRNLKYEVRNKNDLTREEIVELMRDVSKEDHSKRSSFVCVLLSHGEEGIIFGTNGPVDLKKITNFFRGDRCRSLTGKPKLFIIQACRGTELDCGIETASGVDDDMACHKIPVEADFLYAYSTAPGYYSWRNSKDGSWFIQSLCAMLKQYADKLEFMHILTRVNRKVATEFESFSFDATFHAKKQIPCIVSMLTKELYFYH
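Technique: 405 nm absorbance of p-nitroaniline, reads at 0 and 120 min; Test system: Procaspase-3 D3A mutant; Incubation: 1 h enzyme-compound preincubation, then 2 h substrate reaction, 25 °C; Repeats: singlicate, each compound tested once; Benchmarks: low control DMSO wells, high control DMSO plus 5 µM PC-3 D3A.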
A1 inh = inhibitors of the anti-apoptotic protein A1, read as caspase activation; MEF A1-2A-BIM cells, Caspase-Glo 3/7 luminescence, 3 h; percent of clofoctol response, vehicle zero; caspase activation, % (concentration not given with the values); actives 0.066% (n = 330,000);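 active = over half of replicate activation scores above 10%, or exactly half above 10 with the replicate mean above 10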
proCasp7 act = counter-screen: procaspase-7 (human) activation; activation, % at 8.5 µM; AID 463210; actives 0.093% (n = 330,000); recombinant procaspase-7, Ac-DEVD-pNA absorbance 405 nm; D23A/D198A/D206A triple mutant, cannot self-cleave; scale: DMSO 0, 5 µM enzyme 100;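 active = percent activation above the screen-wide mean plus 3 SD, cut at about 25% in these data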
Target sequence (P55210 whole entry D23A/D198A/D206A): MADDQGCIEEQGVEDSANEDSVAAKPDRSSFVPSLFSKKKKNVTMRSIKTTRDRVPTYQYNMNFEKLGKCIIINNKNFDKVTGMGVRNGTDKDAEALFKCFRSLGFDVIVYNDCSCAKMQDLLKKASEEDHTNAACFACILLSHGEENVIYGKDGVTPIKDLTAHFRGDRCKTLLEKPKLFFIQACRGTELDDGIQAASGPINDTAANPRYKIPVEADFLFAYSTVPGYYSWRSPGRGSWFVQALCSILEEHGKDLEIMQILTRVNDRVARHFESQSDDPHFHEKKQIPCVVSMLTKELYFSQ
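Detection: p-Nitroaniline absorbance at 405 nm, read at 0 and 120 min; system: Uncleavable procaspase-7 mutant enzyme; evaluation: % activation from two-timepoint absorbance difference, scaled to controls; times: 1 h enzyme–compound preincubation and 2 h substrate reaction, both 25 °C; buffer or medium: Zinc-free HEPES pH 7.4 with 300 mM NaCl, 0.01% Triton X-100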
MsrA conf = bovine MsrA inhibition, confirmed | shares compounds with MsrA inh | purified bovine MsrA, absorbance read-out | inhibition, % at 15.5 µM | actives 41% (n = 2,300);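 note: coupled to thioredoxin reductase with NADPH and selenocystamine and DMSO as substrate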
Of the large screens only hits and unclear results are named; the others gave an inactive call (follow-up assays come after a bar, where shown). Sampled rows, rich in hits. Any-hit rate of the full collection: about 1.2%. Cut-off read from the data, not from the text of the source, unless noted: active = inhibition above about 4.5%; inactive = the rest.

O=c1[nH]ncc(N/N=C\c2cccnc2)c1Cl	none
COC(=O)C1=C(C)N(Cc2cccc(C(F)(F)F)c2)C(=NCc2ccccc2C(F)(F)F)NC1c1cccc(C(F)(F)F)c1 (configuration not stated)	none (no result: bovine MsrA act, proCasp3 act, A1 inh, proCasp7 act)
COc1ccc(/C=C(\NC(=O)c2ccccc2)C(=O)N/N=C/c2cccnc2)cc1	none
CSc1ccc(/C=N/NC(=O)c2cccs2)cc1	none
O=C(O)c1cccc(-c2ccc(/C=N/NC(=O)C3COc4ccccc4O3)o2)c1 (configuration not stated)	MsrA inh 4.7 | MsrA conf inactive
Cc1nn(-c2ccccc2)c(N)c1N=Nc1ccccc1	MsrA inh 5.3 | MsrA conf inactive
C/C(=N\Nc1ccc(S(N)(=O)=O)cc1[N+](=O)[O-])c1cccnc1	MsrA inh 11.2 | MsrA conf 10.2
O=C(O)c1cc(N/N=C/C=C/c2ccccc2)ccc1Cl	MsrA inh 5.1 | MsrA conf inactive
CSc1ccc(/C=N/NC(=O)c2ccc3nc[nH]c3c2)cc1	MsrA inh 5.1 (no result: proCasp3 act, A1 inh, proCasp7 act) | MsrA conf 6.1
O=C(C1=C(c2ccccc2)C(=O)c2ccccc2C1=O)c1ccccc1	MsrA inh 71.6 (no result: proCasp3 act, A1 inh, proCasp7 act) | MsrA conf 58.7
Cc1noc(NS(=O)(=O)c2ccc(NC(=O)c3cnc4n(c3=O)CCS4)cc2)c1C	MsrA inh 6.9 | MsrA conf 4.6
O=[N+]([O-])c1ccc(Nc2ccccc2O)c([N+](=O)[O-])c1	MsrA inh 5.7 (no result: proCasp3 act, A1 inh, proCasp7 act) | MsrA conf 7.2
CCSC1=N/C(=C\c2ccc3c(c2)OCO3)C(=O)S1	none
COCc1[nH]nc2c1C(c1ccc(F)cc1)N(c1ccc(OC)cc1)C2=O (configuration not stated)	none (no result: bovine MsrA act, proCasp3 act, A1 inh, proCasp7 act)
Cn1ccnc1SCCC#N	none
COc1ccc(CNC(=O)C2CCN(c3nc(OC)nc(OC)n3)CC2)cc1	none
NC(N)=NC1=NC(=O)/C(=C/c2ccccc2-n2cccn2)S1	MsrA inh 5.3 | MsrA conf inactive
Cc1ccc2nc(-c3ccc(SCC(=O)O)nc3)[nH]c2c1	MsrA inh 8.9 | MsrA conf 4.7
COc1cc(/C=N/Nc2ccc(S(N)(=O)=O)cc2)cc(OC)c1OC	MsrA inh 5.6 | MsrA conf 6.3
Cc1ccc(-c2ccc(/C=N/N=C3/NC(=O)C(CC(=O)O)S3)o2)c([N+](=O)[O-])c1 (configuration not stated)	MsrA inh 5.9 | MsrA conf 6.8
COc1ccc(NC(=S)NCc2cccs2)cc1	none
O=C(NC(=S)Nc1cc([N+](=O)[O-])ccc1O)c1ccc2c(c1)OCO2	none
N#CC(=Nc1cccc(F)c1)C1=C(O)c2ccccc2C1=O	MsrA inh 5.2 (no result: proCasp3 act, A1 inh, proCasp7 act) | MsrA conf inactive
CC(C)OC1=CC(=O)OC(c2cccc(Cl)c2)C1 (configuration not stated)	none (no result: bovine MsrA act, proCasp3 act, A1 inh, proCasp7 act)
COc1ccc(/C=C/C(=O)NC(=S)Nc2ccc(S(=O)(=O)Nc3cc(OC)ncn3)cc2)cc1	none (no result: proCasp3 act, A1 inh, proCasp7 act)
S=C1NCN(CC2CC2)CN1	none (no result: bovine MsrA act, proCasp3 act, A1 inh, proCasp7 act)
CC(=O)c1ccc(-c2ccc(C(=O)NC3CC(C)(C)NC(C)(C)C3)o2)cc1	MsrA inh 5.4 | MsrA conf 5.3
CCOc1cc(/C=N/N=C2/NC(=O)C(CC(=O)O)S2)ccc1OS(=O)(=O)c1ccc(C)cc1 (configuration not stated)	MsrA inh 5.6 (no result: proCasp3 act, A1 inh, proCasp7 act) | MsrA conf inactive
CN1/C(=C\C(=O)COC(=O)c2ccc(O)cc2)C(C)(C)c2ccccc21	MsrA inh 5.2 | MsrA conf inactive
COc1cc(/C(C)=N/NC(=O)c2ccc(CSc3nncn3C)cc2)cc(OC)c1OC	none
CN(C)c1ccc(/C=N/NC(=O)Cn2nnc3ccccc32)cc1	MsrA inh 5.1 | MsrA conf 4.7
COc1ccc(C(=O)/C=C/Nc2cc(C)on2)cc1	MsrA inh 6.6, A1 inh inconclusive | MsrA conf 6.2
C/C(CC(=O)Nc1c(C)cc(C)cc1C)=N\NC(=O)Cc1ccccc1	none
Cc1c(C#N)c(N=CN(C)C)c(C(=O)c2ccccc2)n1-c1ccc(Br)cc1	MsrA inh 5.3 | MsrA conf 7.3
Cc1ccc(S(=O)(=O)Nc2nc3c(s2)C(=O)CC(C)(C)C3)cc1	MsrA inh 6.7 | MsrA conf inactive
COc1ccccc1C(=O)N(Cc1ccccc1)c1ccc(C)cc1	none
Cn1cnnc1SC/C(O)=C(\C#N)c1nc2ccccc2[nH]1	MsrA inh 4.8 | MsrA conf inactive
O=C(O)/C=C/c1ccc(-c2cccc(C(F)(F)F)c2)o1	MsrA inh 6.0 | MsrA conf inactive
COc1cccc(-c2cc3c(-n4cccc4)ncnc3o2)c1	MsrA inh 5.5 | MsrA conf inactive
C=CCNC(=O)C(=O)Nc1cc2c3c(c1)CCC(=O)N3CCC2	none
CSC(=Cc1ccc(C(=O)c2ccc(C)cc2)n1C)S(C)=O (configuration not stated)	MsrA inh 5.0 (no result: bovine MsrA act, proCasp3 act, A1 inh, proCasp7 act) | MsrA conf inactive
COc1cc(/C=N/NC(=O)c2cc(-c3ccccc3)nc3ccccc23)ccc1O	MsrA inh 5.0 | MsrA conf inactive
CCOC(=O)/C(C#N)=C1/C=CNC(=O)N1	MsrA inh 4.7 | MsrA conf inactive
COc1cc(-c2[nH]ncc2CN2CCCC2c2nonc2C)cc(OC)c1OC (configuration not stated)	none
COc1ccc(C2=CC(=O)CC(C)(C)C2)cc1OC	MsrA inh 4.8 | MsrA conf inactive
CN(C)c1ccc(/C=N/NC(=O)c2ccc3nc[nH]c3c2)cc1	MsrA inh 4.9 | MsrA conf 4.9
Cc1occc1C(=O)N/N=C/C=C/c1ccc(N(C)C)cc1	none
COc1ccc(-n2c(SCC(N)=O)nc3sc4c(c3c2=O)CCN(C)C4)cc1	MsrA inh 6.1 | MsrA conf inactive
O=C(N/N=C/C=C/c1ccccc1)c1cccc(Br)c1	none
O=C(CSc1nnc(COc2ccc(Cl)cc2)o1)Nc1ccc(N2CCOCC2)cc1	none (no result: proCasp3 act, A1 inh, proCasp7 act)
COc1cccc2cc(C(=O)Oc3ccc(NC(C)=O)cc3)c(=O)oc12	MsrA inh 4.7 | MsrA conf inactive
COc1ccc(C2CC(=O)C(c3cccc(OC)c3)=CN2Cc2ccccc2)cc1 (configuration not stated)	none (no result: bovine MsrA act, proCasp3 act, A1 inh, proCasp7 act)
CNC(=S)N/N=C/c1ccc(-c2cccc(C(=O)O)c2)o1	MsrA inh 4.9 | MsrA conf 6.2
COC(=O)[C@]12CCCCC=C1N(CCc1ccc(OC)c(OC)c1)C(=O)[C@H](CC(=O)N1CCN(C(=O)c3ccco3)CC1)C2	none (no result: bovine MsrA act, proCasp3 act, A1 inh, proCasp7 act)
N#C/C(=C(/O)COC(=O)c1cccnc1Cl)c1nc2ccccc2[nH]1	MsrA inh 4.7 | MsrA conf inactive
COc1cc(C(C#N)N2N=C(c3ccccc3)CC2c2ccccc2)ccc1O (configuration not stated)	MsrA inh 4.7 | MsrA conf inactive
CN(C)c1ccc(/C=C(\NC(=O)c2ccccc2)C(=O)N/N=C/c2ccc(C(=O)O)cc2)cc1	MsrA inh 5.7 | MsrA conf 5.4
Cc1ccc(C(=O)N/N=C/C=C/c2ccccc2)cc1	MsrA inh 4.9 | MsrA conf 4.6
COc1ccc2cc(S(=O)(=O)c3ccccc3)c(=O)oc2c1	MsrA inh 5.3 | MsrA conf inactive
COc1ccc(/C=N/N=C(\N)c2nonc2N)cc1	MsrA inh 5.3 (no result: proCasp3 act, A1 inh, proCasp7 act) | MsrA conf inactive
